Data from ChEMBL document CHEMBL1125827, “Synthesis and smooth muscle relaxant activity of a new series of potassium channel activators: 3-amido-1,1-dimethylindan-2-ols” (J Med Chem, 1991).

Legend:
Cavia porcellus [1] = organism: Cavia porcellus; assay: Inhibition of spontaneous tone in guinea pig isolated trachealis; assay type: functional, Trachea
Cavia porcellus [2] = organism: Cavia porcellus; assay: Intrinsic activity was measured for inhibition of spontaneous tone in guinea pig isolated trachealis; assay type: functional
In short: (§1)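 Spontaneously toned guinea pig trachealis, with compounds added cumulatively. Intrinsic activity is the ratio of maximum relaxation at concentrations up to 20 μM to the maximum relaxation produced by isoprenaline (10⁻³ M) at the end of the experiment, expressed as an arithmetic mean.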

Cavia porcellus [3] = organism: Cavia porcellus; assay: Compound was measured for inhibition of spontaneous tone in guinea pig isolated trachealis; e=Insufficient material for evaluation; assay type: functional
In short: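 Spontaneously developed tension held at […]. Compounds added cumulatively. Inhibition expressed as a percentage of the relaxation produced by isoprenaline (10⁻³ M) given at the end. IC50 is the concentration giving 50% of the isoprenaline response, read from the dose-response curve; generally a geometric mean of four or more determinations.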

Cavia porcellus [4] = organism: Cavia porcellus; assay: Intrinsic activity was measured for inhibition of spontaneous tone in guinea pig isolated trachealis; e=Insufficient material for evaluation; assay type: functional; in short: as §1

Row | Compound | IC50 (Cavia porcellus [1]) | Intrinsic activity (Cavia porcellus [2]) | IC50 (Cavia porcellus [1]; Cavia porcellus, Trachea) | IC50 (Cavia porcellus [3]) | Intrinsic activity (Cavia porcellus [4])
1 | C[C@@H]1CCC(=O)N1[C@@H]1c2cc([N+](=O)[O-])ccc2C(C)(C)[C@H]1O (stereo in doubt; 37) | > 20 µM | 0.3 | – | – | –
2 | CC1(C)c2ccc([N+](=O)[O-])cc2[C@@H](N2CCCCC2=O)[C@H]1O | – | 0.89 | 0.35 µM | – | –
3 | CC1(C)c2ccc(C#N)cc2[C@@H](N2CCCCC2=O)[C@@H]1O | – | 0.94 | 0.27 µM | – | –
4 | CC1(C)c2ccc(I)cc2[C@@H](N2CCCCC2=O)[C@@H]1O | – | 0.96 | – | – | –
5 | CC1(C)c2ccc(C#N)cc2[C@@H](n2ccccc2=O)[C@@H]1O | – | 0.81 | 1.94 µM | – | –
6 | CC1CCC(=O)N1[C@@H]1c2cc([N+](=O)[O-])ccc2C(C)(C)[C@H]1O (stereo in doubt; 36b) | 3.9 µM | 0.9 | – | – | –
7 | CC1CCC(=O)N1[C@@H]1c2cc([N+](=O)[O-])ccc2C(C)(C)[C@H]1O (stereo in doubt; 36a) | – | 0.89 | – | – | –
8 | CC1(C)C=C(N2CCCCC2=O)c2cc([N+](=O)[O-])ccc21 | – | 0.94 | – | – | –
9 | CC1(C)C=C(n2ccccc2=O)c2cc(C#N)ccc21 | – | 0.77 | 5.26 µM | – | –
10 | CCc1ccc2c(c1)[C@@H](n1ccccc1=O)[C@H](O)C2(C)C | – | 0.93 | 2.17 µM | – | –
11 | CCc1ccc2c(c1)[C@@H](N1CCCCC1=O)[C@H](O)C2(C)C | – | 0.84 | 2.78 µM | – | –
12 | CC1(C)C=C(Cn2ccccc2=O)c2cc(C#N)ccc21 | – | 0.32 | > 20 µM | – | –
13 | CC1(C)c2cc(C(F)(F)F)ccc2[C@@H](N2CCCCC2=O)[C@@H]1O | – | 0.15 | > 20 µM | – | –
14 | CC1(C)C=C(n2ccccc2=O)c2cc([N+](=O)[O-])ccc21 | – | 0.95 | 0.84 µM | – | –
15 | C[C@H]1CCC(=O)N1C1=CC(C)(C)c2ccc([N+](=O)[O-])cc21 | – | – | – | Insufficient material | Insufficient material
16 | CC1(C)C=C(N2CCCCC2=O)c2ccc(C(F)(F)F)cc21 | – | 0.89 | 8.5 µM | – | –
17 | CC1(C)Oc2ccc(C#N)cc2[C@@H](N2CCCC2=O)[C@@H]1O [LEVCROMAKALIM] | – | 0.88 | 0.49 µM | – | –
18 | CC1(C)Oc2ccc(C#N)cc2C(N2CCCC2=O)C1O (centres undefined) [CROMAKALIM] | – | 0.89 | – | – | –
19 | CC1(C)c2cc(C(F)(F)F)ccc2[C@@H](n2ccccc2=O)[C@@H]1O | – | 0.14 | > 20 µM | – | –
20 | C[C@@H]1CCC(=O)N1C1=CC(C)(C)c2ccc([N+](=O)[O-])cc21 | – | 0.84 | 2.42 µM | – | –
21 | CCc1ccc2c(c1)C(C)(C)[C@@H](O)[C@@H]2N1CCCCC1=O | – | 0.4 | > 20 µM | – | –
22 | CC1(C)c2ccc(N)cc2[C@@H](n2ccccc2=O)[C@@H]1O | – | 0.1 | > 20 µM | – | –
23 | CC1(C)C=C(CN2CCCC2=O)c2cc(C#N)ccc21 | – | 0.6 | 14 µM | – | –
24 | CC1(C)c2ccc([N+](=O)[O-])cc2[C@@H](N2CCCC2=O)[C@@H]1O | – | 0.88 | 2.8 µM | – | –
25 | CC1(C)c2ccc([N+](=O)[O-])cc2[C@@H](N2CCCC2=O)[C@H]1O (relative stereo) | – | 0.26 | > 20 µM | – | –
26 | CC1(C)c2ccc([N+](=O)[O-])cc2[C@@H](n2ccccc2=O)[C@@H]1O | – | 0.89 | 0.15 µM | – | –
27 | CC1(C)c2cc(C#N)ccc2[C@@H](N2CCCCC2=O)[C@@H]1O | – | 0.17 | > 20 µM | – | –
28 | C[C@@H]1CCC(=O)N1[C@@H]1c2cc([N+](=O)[O-])ccc2C(C)(C)[C@H]1O (stereo in doubt; 36) | 0.26 µM | 0.99 | – | – | –
29 | O=C1CCCN1[C@@H]1c2cc([N+](=O)[O-])ccc2C[C@H]1O | – | 0.4 | > 20 µM | – | –
